Screening data: PubChem, several laboratories
Hits are enriched below; roughly 2.1% of the tested compounds scored in any of these assays.
Runt-SMMHC FRET = blocks binding of human RUNX1 Runt domain to CBFb-SMMHC. inhibition, % at 20 µM. 220,000 tested, 0.74% active. Cerulean-Runt/Venus-CBFb-SMMHC FRET ratio 530/480, 1 h. AID 1434. Q01196+Q13951;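 active means mean inhibition across duplicate retests at 20 µM reaching about 50%, limit read from the data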;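 further: 0% = DMSO wells and 100% = wells with excess untagged CBFb-SMMHC; inhibitors lower the FRET ratio by blocking Runt binding to CBFb-SMMHC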
RanGTP-Impb inh = disruptors of Ran-importin-beta complex formation – biochemical, FRET, CFP-Ran, YFP-importin-beta, homogeneous, primary screen. cell-free CFP-Ran/YFP-importin-beta FRET ratio. inhibition, % (concentration not given with the values). 300,000 tested, 1.1% active. AID 2216;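 active means more than half of the replicate wells show a fall in the fluorescence ratio signal beyond about 16%, limit read from the data, passing the limit was not always enough; inconclusive means exactly half of the replicate wells pass the set limit; inactive means fewer than half of replicates pass the limit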;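 further: 0% = DMSO wells and 100% = Ran loaded with GDP instead of GTP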
Runt-CBFb FRET = inhibitors of human RUNX1 Runt domain binding to CBFb | Q01196+Q13951 | Cerulean-Runt/Venus-CBFb FRET ratio 530/480, 1 h | inhibition, % at 20 µM | 220,000 tested, 0.46% active | AID 1496;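 active means inhibition over about 50% at 20 µM in the single-dose screen, limit read from the data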;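 further: 0% = DMSO wells and 100% = excess unlabeled CBFb competitor control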
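Doses: 20 µM compound in 1% DMSO | Material: Cerulean-labeled Runt domain protein | Amount: Each fluorescent fusion protein 100 nM | Schedule: Two 1 h room-temperature incubations shielded from light | Measured by: FRET fluorescence | Evaluation: Loss of energy transfer signal | Controls: Unlabeled CBFb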
Calpain2 inh = inhibitors of pig calpain II; purified calpain II, fluorogenic peptide substrate, 30 min; inhibition, % at 16 µM; 220,000 tested, 0.37% active; AID 1236;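 active means inhibition above about 50%, limit read from the data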
FAS-TE inh = blocks the thioesterase domain of human fatty acid synthase. P49327. recombinant FAS-TE, OMFH fluorogenic substrate, fluorescence endpoint. inhibition, % at 15 µM. 360,000 tested, 0.67% active. AID 602261;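 active means compounds whose normalised, plate-corrected inhibition of enzyme fluorescence in the single-dose primary screen is 50% or more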;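 further: 0% = DMSO with enzyme and 100% = substrate without enzyme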
Target sequence (P49327 whole entry, looked up, the tested form may be a part): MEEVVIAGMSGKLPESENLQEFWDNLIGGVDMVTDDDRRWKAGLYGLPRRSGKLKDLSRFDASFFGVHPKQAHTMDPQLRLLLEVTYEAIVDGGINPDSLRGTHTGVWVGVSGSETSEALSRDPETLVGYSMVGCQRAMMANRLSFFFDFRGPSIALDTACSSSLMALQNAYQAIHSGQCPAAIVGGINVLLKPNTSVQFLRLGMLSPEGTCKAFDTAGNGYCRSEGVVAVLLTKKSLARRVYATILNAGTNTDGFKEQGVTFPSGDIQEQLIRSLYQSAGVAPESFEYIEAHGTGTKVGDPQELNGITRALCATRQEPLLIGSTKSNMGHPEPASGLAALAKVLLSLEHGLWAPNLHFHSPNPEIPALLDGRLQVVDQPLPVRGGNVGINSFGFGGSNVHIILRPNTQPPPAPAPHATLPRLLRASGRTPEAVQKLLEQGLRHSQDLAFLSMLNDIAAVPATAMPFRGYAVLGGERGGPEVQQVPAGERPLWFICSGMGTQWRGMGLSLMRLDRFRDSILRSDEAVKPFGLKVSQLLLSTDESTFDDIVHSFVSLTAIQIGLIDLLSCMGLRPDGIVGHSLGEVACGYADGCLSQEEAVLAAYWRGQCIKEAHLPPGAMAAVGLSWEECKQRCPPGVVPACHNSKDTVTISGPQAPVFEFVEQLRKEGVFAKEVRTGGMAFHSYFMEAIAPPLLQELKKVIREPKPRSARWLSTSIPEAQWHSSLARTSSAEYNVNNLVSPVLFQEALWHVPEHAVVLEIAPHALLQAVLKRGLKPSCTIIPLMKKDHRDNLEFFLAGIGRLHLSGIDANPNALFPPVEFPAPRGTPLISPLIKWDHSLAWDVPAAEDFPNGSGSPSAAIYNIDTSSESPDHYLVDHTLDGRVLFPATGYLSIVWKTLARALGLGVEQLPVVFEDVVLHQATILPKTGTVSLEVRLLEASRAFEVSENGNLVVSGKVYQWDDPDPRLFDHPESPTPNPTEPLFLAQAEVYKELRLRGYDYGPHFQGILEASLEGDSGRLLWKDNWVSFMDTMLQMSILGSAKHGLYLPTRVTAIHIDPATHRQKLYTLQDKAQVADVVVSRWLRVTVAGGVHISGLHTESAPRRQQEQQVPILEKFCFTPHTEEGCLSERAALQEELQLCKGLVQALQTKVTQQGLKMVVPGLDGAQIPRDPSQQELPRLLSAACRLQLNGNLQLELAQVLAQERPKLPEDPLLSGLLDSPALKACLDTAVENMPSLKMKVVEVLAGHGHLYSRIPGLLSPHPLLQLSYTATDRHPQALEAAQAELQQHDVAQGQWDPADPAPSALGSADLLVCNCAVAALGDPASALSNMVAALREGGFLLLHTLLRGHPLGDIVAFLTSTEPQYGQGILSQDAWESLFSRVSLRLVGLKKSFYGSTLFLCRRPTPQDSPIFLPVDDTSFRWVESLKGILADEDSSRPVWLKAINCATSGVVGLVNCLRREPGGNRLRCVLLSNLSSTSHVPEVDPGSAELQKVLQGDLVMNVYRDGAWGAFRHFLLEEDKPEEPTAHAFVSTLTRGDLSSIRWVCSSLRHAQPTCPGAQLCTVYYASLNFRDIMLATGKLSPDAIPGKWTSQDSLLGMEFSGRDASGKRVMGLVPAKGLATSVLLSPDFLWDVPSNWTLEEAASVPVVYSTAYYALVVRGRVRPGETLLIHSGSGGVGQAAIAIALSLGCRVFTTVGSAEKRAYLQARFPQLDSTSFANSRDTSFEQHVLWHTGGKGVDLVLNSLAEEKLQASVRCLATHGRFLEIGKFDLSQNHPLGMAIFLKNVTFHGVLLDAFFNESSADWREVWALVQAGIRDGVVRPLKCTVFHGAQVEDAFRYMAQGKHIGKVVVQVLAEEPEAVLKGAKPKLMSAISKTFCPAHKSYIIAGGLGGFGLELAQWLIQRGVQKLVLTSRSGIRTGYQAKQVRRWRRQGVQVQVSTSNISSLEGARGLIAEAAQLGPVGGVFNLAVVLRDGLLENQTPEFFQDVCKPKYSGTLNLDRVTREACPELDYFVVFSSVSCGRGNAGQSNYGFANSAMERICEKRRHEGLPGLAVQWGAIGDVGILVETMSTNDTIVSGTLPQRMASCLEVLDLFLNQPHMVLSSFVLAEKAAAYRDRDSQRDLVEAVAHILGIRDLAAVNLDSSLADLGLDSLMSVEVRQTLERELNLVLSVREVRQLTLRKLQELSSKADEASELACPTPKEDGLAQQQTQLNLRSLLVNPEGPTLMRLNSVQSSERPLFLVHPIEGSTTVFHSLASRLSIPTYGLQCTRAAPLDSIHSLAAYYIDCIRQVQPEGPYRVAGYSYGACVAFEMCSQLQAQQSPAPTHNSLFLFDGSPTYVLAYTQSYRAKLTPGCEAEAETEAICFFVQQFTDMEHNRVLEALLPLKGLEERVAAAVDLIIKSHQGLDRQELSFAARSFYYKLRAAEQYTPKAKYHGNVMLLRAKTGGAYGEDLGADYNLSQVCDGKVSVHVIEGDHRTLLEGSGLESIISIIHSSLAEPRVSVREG
Active calls of the source: *; i = inactive; ? = inconclusive; nt = no result given.

SMILES	Runt-SMMHC FRET	RanGTP-Impb inh	Runt-CBFb FRET	Calpain2 inh	FAS-TE inh
Cc1ccccc1Cn1ccc(NC(=O)c2cc3nc(-c4ccco4)cc(C(F)(F)F)n3n2)n1	-4.1	54.2*	5.0	nt	7.3
CC1(C)CC(=O)C2=C(C1)OC(N)=C(C#N)C2c1ccccc1 (centres undefined)	-0.7	?	-0.5	18.3	-9.3
Cc1ccccc1NC(=S)N(CCc1c(C)[nH]c2ccc(F)cc12)Cc1cccnc1	1.7	1.5	0.4	63.5*	3.6
Cn1c(=O)n(C)c2cc(S(=O)(=O)N3CCOCC3)ccc21	0.9	-2.2	1.6	-19.4	-7.7
COc1ccc(S(=O)(=O)N(CC(=O)NC2CC2)Cc2ccccc2)cc1	nt	3.1	nt	nt	-2.8
CC(C)COc1ccc(CSCCNC(=S)Nc2ccccc2)cc1	2.6	1.2	-3.6	65.5*	19.0
CCCCCn1c(N)c(C#N)c2nc3ccccc3nc21	63.4*	44.4*	84.9*	i	9.2
COCCCn1c(C(=O)N2CC(C)OC(C)C2)cc2c(=O)n3ccccc3nc21 (centres undefined)	nt	3.7	nt	nt	-3.6
Cc1cc(C)c2c(=O)n(CC(=O)N3CCC(N4CCCCC4)CC3)sc2n1	64.4*	-1.6	-10.1	-13.6	-10.4
N#CC1=C(N)C(C#N)(C#N)[C@H](c2ccoc2)[C@H]2CN(Cc3ccccc3)CC=C12	57.4*	107.3*	39.6	-203.7	-22.9
N=c1c(C(=O)NC2CCCC2)cc2c(=O)n3ccccc3nc2n1C1CCCC1	-21.1	181.6*	11.4	i	-9.9
c1ccc2c(c1)Cc1ccccc1O2	nt	nt	nt	nt	6.0
O=C1c2ccccc2C(=O)N1CCc1nc2ccccc2c(=O)n1CCCn1ccnc1	-1.9	25.0*	0.3	-22.4	-3.2
O=[N+]([O-])c1cc(C(F)(F)F)ccc1NCCNC(=S)Nc1ccc(Cl)cc1	-8.7	-4.9	-5.6	51.7*	33.6
CC1=C(C(=O)OCC2CCCO2)C(c2ccc(C)o2)C2=C(CC(c3ccc(N(C)C)cc3)CC2=O)N1 (centres undefined)	-0.1	nt	-3.0	99.3*	nt
CCOc1ncccc1C(=O)OCC(=O)NCc1ccc(C(=O)OC)cc1	nt	nt	nt	nt	1.6
O=C1[C@H](Cc2ccccc2)NCCCC[C@@H](c2ccc(Cl)cc2)N1Cc1ccccc1	nt	nt	nt	nt	26.5
COc1ccc(C(=O)C2CCCN(C(=O)c3n[nH]c4c3CCCC4)C2)cc1OC (centres undefined)	-2.7	1.6	-1.4	-0.9	-5.2
COc1ccc(Cl)cc1NC(=O)CSC1=NN2CCCC(=O)N=C2S1	nt	0.2	nt	nt	1.0
Cc1ccc(SCCNC(=S)Nc2cc(C)cc(C)c2)cc1	-1.0	-1.4	0.1	51.8*	11.5
COc1ccc([C@@H]2[C@@H]3C(=O)N(C(C)(C)C)C(=O)[C@@H]3[C@]3(Cc4ccccc4)C(=O)N(c4ccc(C)cc4)C(=O)N23)cc1	nt	?	nt	nt	22.5
COc1ccc(OC)c(N2C(=O)CC(Cc3ccc(Cl)cc3)C2=O)c1 (centres undefined)	0.5	-3.0	-2.2	-8.3	-4.1
S=c1[nH]nc(CSCc2ccccc2Cl)n1C1CCCCC1	5.3	2.1	6.8	65.2*	13.3
Cc1cc(C)c(C(=O)COC(=O)CCNS(=O)(=O)c2c(Cl)cccc2Cl)cc1C	-0.2	-2.0	-3.6	50.6*	31.6
CCn1cc(Br)c(C(=O)Nc2cccc(Cl)c2)n1	0.9	2.1	1.3	1.4	7.2
SMILES	Runt-SMMHC FRET	RanGTP-Impb inh	Runt-CBFb FRET	Calpain2 inh	FAS-TE inh
CCOC(=O)c1c(C)[nH]c(C(=O)OCc2nc3ccsc3c(=O)[nH]2)c1C	nt	nt	nt	nt	0.9
COc1ccccc1C(=O)Nc1ccnn1C1CCN(C)CC1	nt	4.8	nt	nt	-3.1
CCCCOc1ccc(C(=O)N/C(=C\c2cccc([N+](=O)[O-])c2)C(=O)OCCC)cc1	-2.5	2.4	-0.2	14.2	11.7
CC1(C)CC2CC(C)(CN2S(=O)(=O)c2ccc(C(=O)Nc3cccc(S(=O)(=O)N4CCOCC4)c3)cc2)C1 (centres undefined)	4.0	0.7	-6.6	-43.8	47.9
COc1cccc(CNc2ccc(F)c([N+](=O)[O-])c2)c1O	-0.7	-2.2	1.6	83.6*	11.4
O=C(O/N=C1\CCCCC1c1ccc([N+](=O)[O-])cc1[N+](=O)[O-])c1c(F)cccc1F (centres undefined)	-3.7	-0.5	16.9	63.0*	20.9
O=C(Nc1ccc(CN2CCS(=O)(=O)CC2)cc1)c1ccc(Cl)cc1	-2.4	0.4	-0.6	-13.3	-5.9
CC(C)C[C@@]12C(=O)N(c3cccc(Br)c3)C(=O)N1[C@H](c1ccc(F)cc1)[C@@H]1C(=O)N(C3CCCCC3)C(=O)[C@@H]12	nt	-2.5	nt	nt	86.1*
CC[C@@]12C(=O)N(c3cccc(F)c3)C(=O)N1[C@H](c1cccc(C)c1)[C@@H]1C(=O)N(Cc3ccccc3)C(=O)[C@@H]12	nt	-2.8	nt	nt	15.6
